According to ChEMBL document CHEMBL1629627, “CTX-M expression and selection of ertapenem resistance in Klebsiella pneumoniae and Escherichia coli” (Antimicrob Agents Chemother, 2009):
Calls of active or inactive are those of the source. No cut-off for these calls is given here.

How the values were obtained:
Type in all cases: functional, organism-based
Escherichia coli [1] = assay: Reduction of OmpC expression in Escherichia coli Wi expressing CTX-M2 at 4 times MIC concentration by SDS-PAGE analysis
Escherichia coli [2] = assay: Reduction of OmpC expression in Escherichia coli Wi expressing CTX-M3 at 4 times MIC concentration by SDS-PAGE analysis
Escherichia coli [3] = assay: Reduction of OmpC expression in Escherichia coli Wi expressing CTX-M9 at 4 times MIC concentration by SDS-PAGE analysis
Escherichia coli [4] = assay: Reduction of OmpC expression in Escherichia coli Wi expressing CTX-M15 at 4 times MIC concentration by SDS-PAGE analysis
Klebsiella pneumoniae [5] = assay: Reduction of OmpK36 expression in Klebsiella pneumoniae M expressing CTX-M2 at 4 times MIC concentration by SDS-PAGE analysis
Klebsiella pneumoniae [6] = assay: Reduction of OmpK36 expression in Klebsiella pneumoniae M expressing CTX-M3 at 4 times MIC concentration by SDS-PAGE analysis
Klebsiella pneumoniae [7] = assay: Reduction of OmpK36 expression in Klebsiella pneumoniae M expressing CTX-M9 at 4 times MIC concentration by SDS-PAGE analysis
Klebsiella pneumoniae [8] = assay: Reduction of OmpK36 expression in Klebsiella pneumoniae M expressing CTX-M15 at 4 times MIC concentration by SDS-PAGE analysis
Klebsiella pneumoniae [9] = assay: Reduction of OmpK36 expression in wild type Klebsiella pneumoniae M at 4 times MIC concentration by SDS-PAGE analysis
Escherichia coli [10] = assay: Reduction of OmpC expression in Escherichia coli Wi expressing CTX-M2 at 4 times MIC concentration by RT-PCR analysis
Procedure, shortened: (§1)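 Ertapenem-decreased-susceptibility mutants of E. coli Wi transformants were selected overnight (18 h, 37°C) on Trypticase soy agar containing ertapenem at fourfold the MIC. omp gene transcripts were quantified by real-time RT-PCR in isolates before and after selection. Calibration curves came from serially diluted cDNA of in vitro-obtained RNA standards for each gene, and copy numbers were compared using the curve slopes.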

Escherichia coli [11] = assay: Reduction of OmpC expression in Escherichia coli Wi expressing CTX-M3 at 4 times MIC concentration by RT-PCR analysis; procedure, shortened: as §1
Escherichia coli [12] = assay: Reduction of OmpC expression in Escherichia coli Wi expressing CTX-M9 at 4 times MIC concentration by RT-PCR analysis; procedure, shortened: as §1
Escherichia coli [13] = assay: Reduction of OmpC expression in Escherichia coli Wi expressing CTX-M15 at 4 times MIC concentration by RT-PCR analysis; procedure, shortened: as §1
Klebsiella pneumoniae [14] = assay: Reduction of OmpK36 expression in Klebsiella pneumoniae M expressing CTX-M2 at 4 times MIC concentration by RT-PCR analysis
Procedure, shortened: (§2)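 K. pneumoniae M strains, with or without CTX-M, were selected for 18 h at 37°C on Trypticase soy agar with ertapenem at four times the MIC. ompK35 (222-bp amplicon) and ompK36 (202-bp amplicon) transcripts were measured by real-time RT-PCR before and after selection; a 193-bp 16S rRNA amplicon was also amplified. Copy numbers were derived from the slopes of calibration curves made with serially diluted cDNA from in vitro RNA standards.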

Klebsiella pneumoniae [15] = assay: Reduction of OmpK36 expression in Klebsiella pneumoniae M expressing CTX-M3 at 4 times MIC concentration by RT-PCR analysis; procedure, shortened: as §2
Klebsiella pneumoniae [16] = assay: Reduction of OmpK36 expression in Klebsiella pneumoniae M expressing CTX-M9 at 4 times MIC concentration by RT-PCR analysis; procedure, shortened: as §2
Klebsiella pneumoniae [17] = assay: Reduction of OmpK36 expression in Klebsiella pneumoniae M expressing CTX-M15 at 4 times MIC concentration by RT-PCR analysis; procedure, shortened: as §2
Klebsiella pneumoniae [18] = assay: Reduction of OmpK36 expression in wild type Klebsiella pneumoniae M at 4 times MIC concentration by RT-PCR analysis; procedure, shortened: as §2
Escherichia coli [19] = assay: Antibacterial activity against Escherichia coli Wi expressing CTX-M2
Escherichia coli [20] = assay: Antibacterial activity against Escherichia coli Wi expressing CTX-M3
Escherichia coli [21] = assay: Antibacterial activity against Escherichia coli Wi expressing CTX-M9
Escherichia coli [22] = assay: Antibacterial activity against Escherichia coli Wi expressing CTX-M15
Klebsiella pneumoniae [23] = assay: Antibacterial activity against Klebsiella pneumoniae M expressing CTX-M2
Klebsiella pneumoniae [24] = assay: Antibacterial activity against Klebsiella pneumoniae M expressing CTX-M3
Klebsiella pneumoniae [25] = assay: Antibacterial activity against Klebsiella pneumoniae M expressing CTX-M9
Klebsiella pneumoniae [26] = assay: Antibacterial activity against Klebsiella pneumoniae M expressing CTX-M15
Escherichia coli [27] = assay: Reduction of OmpF expression in Escherichia coli Wi expressing CTX-M2 at 4 times MIC concentration by RT-PCR analysis; procedure, shortened: as §1
Escherichia coli [28] = assay: Reduction of OmpF expression in Escherichia coli Wi expressing CTX-M3 at 4 times MIC concentration by RT-PCR analysis; procedure, shortened: as §1
Escherichia coli [29] = assay: Reduction of OmpF expression in Escherichia coli Wi expressing CTX-M9 at 4 times MIC concentration by RT-PCR analysis; procedure, shortened: as §1
Escherichia coli [30] = assay: Reduction of OmpF expression in Escherichia coli Wi expressing CTX-M15 at 4 times MIC concentration by RT-PCR analysis; procedure, shortened: as §1
Klebsiella pneumoniae [31] = assay: Reduction of OmpK35 expression in Klebsiella pneumoniae M expressing CTX-M2 at 4 times MIC concentration by RT-PCR analysis; procedure, shortened: as §2
Klebsiella pneumoniae [32] = assay: Reduction of OmpK35 expression in Klebsiella pneumoniae M expressing CTX-M3 at 4 times MIC concentration by RT-PCR analysis; procedure, shortened: as §2
Klebsiella pneumoniae [33] = assay: Reduction of OmpK35 expression in Klebsiella pneumoniae M expressing CTX-M9 at 4 times MIC concentration by RT-PCR analysis; procedure, shortened: as §2
Klebsiella pneumoniae [34] = assay: Reduction of OmpK35 expression in Klebsiella pneumoniae M expressing CTX-M15 at 4 times MIC concentration by RT-PCR analysis; procedure, shortened: as §2

Question: For `C[C@@H](O)[C@H]1C(=O)N2C(C(=O)O)=C(S[C@@H]3CN[C@H](C(=O)Nc4cccc(C(=O)O)c4)C3)[C@H](C)[C@H]12`, which Activity (Escherichia coli [1]) is on record?
Answer: Active

Question: What about the Activity (Escherichia coli [2]) of the same compound?
Answer: Active

Question: And the Activity (Escherichia coli [3])?
Answer: Active

Question: What about the Activity (Escherichia coli [4]) of the same compound?
Answer: Active

Question: And the Activity (Klebsiella pneumoniae [5])?
Answer: Active

Question: What about the Activity (Klebsiella pneumoniae [6]) of the same compound?
Answer: Active

Question: And the Activity (Klebsiella pneumoniae [7])?
Answer: Active

Question: What about the Activity (Klebsiella pneumoniae [8]) of the same compound?
Answer: Active

Question: And the Activity (Klebsiella pneumoniae [9])?
Answer: Active

Question: And the Activity (Escherichia coli [10])?
Answer: Active

Question: And the Activity (Escherichia coli [11])?
Answer: Active

Question: What about the Activity (Escherichia coli [12]) of the same compound?
Answer: Active

Question: What about the Activity (Escherichia coli [13]) of the same compound?
Answer: Active

Question: What about the Activity (Klebsiella pneumoniae [14]) of the same compound?
Answer: Active

Question: What about the Activity (Klebsiella pneumoniae [15]) of the same compound?
Answer: Active

Question: And the Activity (Klebsiella pneumoniae [16])?
Answer: Active

Question: And the Activity (Klebsiella pneumoniae [17])?
Answer: Active

Question: What about the Activity (Klebsiella pneumoniae [18]) of the same compound?
Answer: Active

Question: And the Activity (Escherichia coli [19])?
Answer: inactive

Question: And the Activity (Escherichia coli [20])?
Answer: inactive

Question: And the Activity (Escherichia coli [21])?
Answer: inactive

Question: What about the Activity (Escherichia coli [22]) of the same compound?
Answer: inactive

Question: And the Activity (Klebsiella pneumoniae [23])?
Answer: inactive

Question: What about the Activity (Klebsiella pneumoniae [24]) of the same compound?
Answer: inactive

Question: And the Activity (Klebsiella pneumoniae [25])?
Answer: inactive

Question: And the Activity (Klebsiella pneumoniae [26])?
Answer: inactive

Question: And the Activity (Escherichia coli [27])?
Answer: Active

Question: And the Activity (Escherichia coli [28])?
Answer: Active

Question: And the Activity (Escherichia coli [29])?
Answer: Active

Question: What about the Activity (Escherichia coli [30]) of the same compound?
Answer: Active

Question: And the Activity (Klebsiella pneumoniae [31])?
Answer: Active

Question: What about the Activity (Klebsiella pneumoniae [32]) of the same compound?
Answer: Active

Question: And the Activity (Klebsiella pneumoniae [33])?
Answer: Active

Question: And the Activity (Klebsiella pneumoniae [34])?
Answer: Active
